Source: ChEMBL document CHEMBL2311419, “Discovery of coumarin-dihydropyridine hybrids as bone anabolic agents” (J Med Chem, 2013)
The source made the active and inactive calls. The rule behind the calls is not given here.

What was measured:
Mus musculus [1] = species: Mus musculus; assay: Stimulation of alkaline phosphatase activity in mouse calvarial osteoblasts at 1 pM to 1 uM after 48 hrs by spectrophotometric analysis
Method in brief: (§1)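 Calvarial osteoblasts were exposed to compounds over 1 pM to 1 µM. ALP activity was read spectrophotometrically as optical density at 405 nm. Results were expressed as % ALP activity, with EC50 and Emax derived from the concentration series.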

Mus musculus [2] = assay: Hepatotoxicity against BALB/c mouse assessed as morphological changes at 1 to 10 mg/kg/day, po after 2 months; format: toxicity, organism-based; set-up: route oral; details: in vivo
Mus musculus [3] = assay: Induction of new bone formation in ovariectomized BALB/c mouse model assessed as increase in mineral apposition rate at 5 mg/kg/day, po qd for 8 weeks by bone histomorphometry analysis (Rvb =0.11 um/day); format: functional
Mus musculus [4] = assay: Antiosteoporotic activity in ovariectomized BALB/c mouse model assessed as restoration of ovariectomy-induced reduction in trabecular number at 5 mg/kg/day, po qd for 8 weeks (reference value: 0.12+/-0.02 /mm); format: functional, Trabecula
Mus musculus [5] = assay: Inhibition of osteoclastogenesis in ovariectomized BALB/c mouse model assessed as suppression of RANK gene expression at 1 mg/kg/day, po qd for 8 weeks by qPCR analysis; format: functional, organism-based
Mus musculus [6] = assay: Induction of osteoblast differentiation in ovariectomized BALB/c mouse model assessed as upregulation of BMP2 mRNA expression po administered qd for 8 weeks by qPCR analysis; format: functional, organism-based
Mus musculus [7] = assay: Inhibition of osteoclastogenesis in ovariectomized BALB/c mouse model assessed as increase in OPG/RANKL ratio at 1 mg/kg/day, po qd for 8 weeks by qPCR analysis; format: functional, organism-based
Mus musculus [8] = assay: Antiosteoporotic activity in ovariectomized BALB/c mouse model assessed as restoration of ovariectomy-induced reduction in trabecular number at 10 mg/kg/day, po qd for 8 weeks (reference value: 0.12+/-0.02 /mm); format: functional, Trabecula
Calvarial osteoblast [9] = assay: Induction of osteoblastogenesis in mouse calvarial osteoblasts assessed as increase in COL1 expression at 100 pM to 10 nM by Western blotting analysis; format: functional, cell-based
Mus musculus [10] = assay: Inhibition of osteoclastogenesis in ovariectomized BALB/c mouse model assessed as suppression of TRAP gene expression at 1 mg/kg/day, po qd for 8 weeks by qPCR analysis; format: functional, organism-based
Mus musculus [11] = assay: Antiosteoporotic activity in ovariectomized BALB/c mouse model assessed as restoration of ovariectomy-induced increase in structural model index at 5 mg/kg/day, po qd for 8 weeks; format: functional, organism-based
Mus musculus [12] = assay: Inhibition of bone turnover in ovariectomized BALB/c mouse model assessed as reduction in ovariectomy-induced serum CTx levels at 1 mg/kg/day, po qd for 8 weeks by ELISA; format: functional, organism-based
Mus musculus [13] = assay: Inhibition of osteoclastogenesis in ovariectomized BALB/c mouse model assessed as increase in OPG/RANKL ratio at 5 to 10 mg/kg/day, po qd for 8 weeks by qPCR analysis; format: functional, organism-based
Mus musculus [14] = assay: Antiosteoporotic activity in ovariectomized BALB/c mouse model assessed as restoration of ovariectomy-induced reduction in bone volume/trabecular volume at 10 mg/kg/day, po qd for 8 weeks (reference value: 0.45+/-0.07%); format: functional, Trabecula; set-up: scale not given: the % may be the effect or the level left
Mus musculus [15] = assay: Inhibition of osteoclastogenesis in ovariectomized BALB/c mouse model assessed as suppression of RANK gene expression at 5 to 10 mg/kg/day, po qd for 8 weeks by qPCR analysis; format: functional, organism-based
Calvarial osteoblast [16] = assay: Induction of osteoblastogenesis in mouse calvarial osteoblasts assessed as increase in expression of RUNX2 gene at 100 pM by qPCR analysis relative to control; format: functional, cell-based
Mus musculus [17] = assay: Antiosteoporotic activity in ovariectomized BALB/c mouse model assessed as restoration of ovariectomy-induced increase in structural model index at 1 mg/kg/day, po qd for 8 weeks; format: functional, organism-based
Mus musculus [18] = assay: Antiosteoporotic activity in ovariectomized BALB/c mouse model assessed as restoration of ovariectomy-induced reduction in bone volume/trabecular volume at 1 mg/kg/day, po qd for 8 weeks (reference value: 0.45+/-0.07%); format: functional, Trabecula; set-up: scale not given: the % may be the effect or the level left
[19] = Cytotoxicity against mouse calvarial osteoblasts assessed as cell viability at 1 pM to 1 uM after 48 hrs by MTT assay; format: cell-based; details: calvarial osteoblast
Mus musculus [20] = assay: Induction of new bone formation in ovariectomized BALB/c mouse model assessed as increase in bone formation rate at 1 mg/kg/day, po qd for 8 weeks by bone histomorphometry analysis (Rvb =0.10 um'3/um'2/day); format: functional
Mus musculus [21] = species: Mus musculus; assay: Stimulation of alkaline phosphatase activity in mouse calvarial osteoblasts assessed as concentration required for maximum activity after 48 hrs by spectrophotometric analysis; method in brief: as §1
[22] = Stimulation of alkaline phosphatase activity in mouse calvarial osteoblasts after 48 hrs by spectrophotometric analysis; method in brief: as §1
Calvarial osteoblast [23] = assay: Induction of mineralization in mouse calvarial osteoblasts assessed as increase of mineralized nodules formation measuring concentration required for maximum activity after 21 days by alizarin red-S staining based spectrophotometric analysis; format: functional
Mus musculus [24] = assay: Antiosteoporotic activity in ovariectomized BALB/c mouse model assessed as restoration of ovariectomy-induced reduction in bone volume/trabecular volume at 5 mg/kg/day, po qd for 8 weeks (reference value: 0.45+/-0.07%); format: functional, Trabecula; set-up: scale not given: the % may be the effect or the level left
Calvarial osteoblast [25] = assay: Induction of osteoblastogenesis in mouse calvarial osteoblasts assessed as increase in expression of ALP gene at 100 pM to 10 nM by qPCR analysis relative to control; format: functional
Calvarial osteoblast [26] = assay: Induction of osteoblastogenesis in mouse calvarial osteoblasts assessed as increase in expression of COL1 gene at 100 pM to 10 nM by qPCR analysis relative to control; format: functional
Calvarial osteoblast [27] = assay: Induction of osteoblastogenesis in mouse calvarial osteoblasts assessed as increase in expression of BMP2 gene at 100 pM to 10 nM by qPCR analysis relative to control; format: functional
Mus musculus [28] = assay: Induction of osteoblast differentiation in ovariectomized BALB/c mouse model assessed as upregulation of BMP2 mRNA expression at 1 mg/kg/day, po qd for 8 weeks by qPCR analysis; format: functional, organism-based
Mus musculus [29] = assay: Antiosteoporotic activity in ovariectomized BALB/c mouse model assessed as restoration of ovariectomy-induced increase in trabecular separation at 5 mg/kg/day, po qd for 8 weeks (reference value: 0.99+/-0.08mm); format: functional, Trabecula
Mus musculus [30] = assay: Antiosteoporotic activity in ovariectomized BALB/c mouse model assessed as restoration of ovariectomy-induced increase in trabecular separation at 10 mg/kg/day, po qd for 8 weeks (reference value: 0.99+/-0.08mm); format: functional, Trabecula
Calvarial osteoblast [31] = assay: Induction of osteoblastogenesis in mouse calvarial osteoblasts assessed as increase in expression of COL1 gene at 100 pM by qPCR analysis relative to control; format: functional, cell-based
Calvarial osteoblast [32] = assay: Induction of osteoblastogenesis in mouse calvarial osteoblasts assessed as increase in expression of RUNX2 gene at 100 pM to 10 nM by qPCR analysis relative to control; format: functional
Mus musculus [33] = assay: Antiosteoporotic activity in ovariectomized BALB/c mouse model assessed as restoration of ovariectomy-induced increase in structural model index at 10 mg/kg/day, po qd for 8 weeks; format: functional, organism-based

With `CCOC(=O)C1=C(C)NC2=C(C(=O)CCC2)C1c1cc(C(C)CC)c2oc(=O)c(C(=O)OC)cc2c1` (stereo not drawn) the Activity (Mus musculus [1]) was 80%, the Activity (Mus musculus [2]) was “Non-toxic” and the Activity (Mus musculus [3]) was 0.294 micrometer/day. The Activity (Mus musculus [4]) was 0.3 /millimeter, the inhibition (Mus musculus [5]) was “Active” and the Activity (Mus musculus [6]) was “Dose-dependent effect”. For the same molecule, the inhibition (Mus musculus [7]) was “Active”, the Activity (Mus musculus [8]) was 0.32 /millimeter and the Activity (Calvarial osteoblast [9]) was “Active”. For the same molecule, the inhibition (Mus musculus [10]) was “Active”, the Activity (Mus musculus [11]) was “Active” and the inhibition (Mus musculus [12]) was “Active”. For the same molecule, the inhibition (Mus musculus [13]) was “Active”, the Activity (Mus musculus [14]) was 2.07% and the inhibition (Mus musculus [15]) was “Active”. The Activity (Calvarial osteoblast [16]) was “Active”, the Activity (Mus musculus [17]) was “Active” and the Activity (Mus musculus [18]) was 2.85%. For the same molecule, the Activity [19] was “Non-toxic”, the Activity (Mus musculus [20]) was 0.37 um3/um2/day and the Concentration giving maximum ALP activity (Mus musculus [21]) was 100 pM. For the same molecule, the EC50 [22] was 1170 nM, the “Concentration for maximum mineralization” value (Calvarial osteoblast [23]) was 100 pM and the Activity (Mus musculus [24]) was 2.33%. For the same molecule, the “fold change (FC)” value (Calvarial osteoblast [25]) was 1.5, the “fold change (FC)” value (Calvarial osteoblast [26]) was 1.5 and the “fold change (FC)” value (Calvarial osteoblast [27]) was 1.5. The Activity (Mus musculus [28]) was “Active”, the Activity (Mus musculus [29]) was 0.72 mm and the Activity (Mus musculus [30]) was 0.68 mm. For the same molecule, the Activity (Calvarial osteoblast [31]) was “Active”, the “fold change (FC)” value (Calvarial osteoblast [32]) was 1.5 and the Activity (Mus musculus [33]) was “Active”.
